Here are results for 5 compounds from ChEMBL document CHEMBL1125014, “Synthesis and structure-activity relationships of new 9-N-alkyl derivatives of 9(S)-erythromycylamine” (1990).

Values after ≈ are worked out from the molar mass of the structure shown.

Experiment [1] concerns Haemophilus influenzae. The experiment can be described thus: MIC value was measured against haemophilus influenzae CL. It counts as functional.
For experiment [2], the system named is Staphylococcus epidermidis. The experiment can be described thus: MIC value was measured against staphylococcus epidermidis 222. The experiment is classed as functional. The method, boiled down: (§1)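 Susceptibility determined by standard agar-dilution method against a panel of bacterial strains.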
Experiment [3] has as its system Streptococcus pneumoniae. The experiment can be described thus: MIC value was measured against streptococcus pneumoniae park1. The experiment is classed as functional. In a few lines:
as §1

The test system of experiment [4] is Staphylococcus aureus. The experiment is described as follows: MIC value measured against staphylococcus aureus X1. It counts as functional.
Another experiment relates to Enterococcus faecalis. The experiment can be described thus: MIC value was measured against streptococcus faecalis X66. The experiment is classed as functional. The method, boiled down: as §1
The subject of experiment [5] is Streptococcus pyogenes. The experiment is described as follows: MIC value measured against streptococcus pyogenes C203. It counts as functional.
The test system of experiment [6] is Haemophilus influenzae. The experiment is described as follows: MIC value was measured against haemophilus influenzae. It counts as functional. In a few lines:
as §1

Experiment [7] relates to Staphylococcus aureus. The experiment is described as follows: Effective dose against mice infected with Staphylococcus aureus after peroral administration (in vivo). The experiment is classed as functional. The settings on record: in Mus musculus, po.
In experiment [8] the test system is Streptococcus pneumoniae. The experiment is described as follows: Effective dose against mice infected with streptococcus pneumoniae after peroral administration (in vivo). The experiment is classed as functional. As to conditions: in Mus musculus, po.
In experiment [9] the test system is Streptococcus pyogenes. The experiment is described as follows: Effective dose against mice infected with streptococcus pyogenes after peroral administration (in vivo). The settings on record: in Mus musculus, po. It counts as functional.
For experiment [10], the system named is Streptococcus pneumoniae. The experiment is described as follows: MIC value measured against streptococcus pneumoniae Park1. It counts as functional.
Experiment [11] has as its system Staphylococcus epidermidis. The experiment can be described thus: MIC value was measured against staphylococcus epidermidis. The experiment is classed as functional. The method, boiled down: as §1
Experiment [12] deals with Mus musculus. The experiment can be described thus: ED50 value was measured against staphylococcus aureus after sc administration in mice (in vivo, in experiment 1). The experiment is classed as functional. The method, boiled down:
(§2)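 Infected mice were dosed orally or subcutaneously at 1 and 5 h postinfection, 0.25 mL of antibiotic solution in 10% aqueous ethanol per dose. Tartaric acid was added where needed for solubility. Several dose concentrations were tested to give the ED50.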

The subject of experiment [13] is Mus musculus. The experiment can be described thus: ED50 value was measured against staphylococcus aureus infection in mice (in vivo, in experiment 1). It counts as functional. The method, boiled down: as §2
Experiment [14] concerns Mus musculus. The experiment is described as follows: ED50 value was measured against streptococcus pneumoniae after po administration in mice (in vivo, in experiment 1). It counts as functional. In a few lines:
as §2

The test system of experiment [15] is Mus musculus. The experiment can be described thus: ED50 value was measured against streptococcus pneumoniae after sc administration in mice (in vivo, in experiment 1). It counts as functional. The method, boiled down:
as §2

Experiment [16] relates to Mus musculus. The experiment can be described thus: ED50 value was measured against streptococcus pyogenes after po administration in mice (in vivo, in experiment 1). It counts as functional. In a few lines: as §2
Experiment [17] has as its system Mus musculus. The experiment is described as follows: ED50 value was measured against streptococcus pyogenes after sc administration in mice (in vivo, in experiment 1). The experiment is classed as functional. In a few lines:
as §2

Experiment [18] relates to Staphylococcus epidermidis. The experiment is described as follows: microbe, parasite or virus in culture. It counts as functional.
Experiment [19] relates to Mus musculus. The experiment can be described thus: ED50 value was measured against staphylococcus aureus after po administration in mice (in vivo, in experiment 3). The experiment is classed as functional. In a few lines: as §2
Experiment [20] relates to Mus musculus. The experiment can be described thus: ED50 value was measured against staphylococcus aureus after sc administration in mice (in vivo, in experiment 3). It counts as functional. The method, boiled down: as §2
For experiment [21], the system named is Mus musculus. The experiment can be described thus: ED50 value was measured against streptococcus pneumoniae after po administration in mice (in vivo, in experiment 3). It counts as functional. The method, boiled down: as §2
For experiment [22], the system named is Mus musculus. The experiment can be described thus: ED50 value was measured against streptococcus pneumoniae after sc administration in mice (in vivo, in experiment 3). The experiment is classed as functional. The method, boiled down: as §2
Experiment [23] has as its system Mus musculus. The experiment is described as follows: ED50 value was measured against streptococcus pyogenes after po administration in mice (in vivo, in experiment 3). It counts as functional. The method, boiled down: as §2
In experiment [24] the test system is Mus musculus. The experiment can be described thus: ED50 value was measured against streptococcus pyogenes after sc administration in mice (in vivo, in experiment 3). The experiment is classed as functional. The method, boiled down:
as §2

Experiment [25] relates to Streptococcus pneumoniae. The experiment is described as follows: MIC value was measured against streptococcus pneumoniae park1.

As to `CCCN1C(C)O[C@@H]2[C@@H](C)[C@@H]1[C@H](C)C[C@@](C)(O)[C@H](OC1OC(C)CC(N(C)C)C1O)[C@@H](C)[C@H](OC1CC(C)(OC)C(O)C(C)O1)[C@@H](C)C(=O)O[C@H](CC)[C@@]2(C)O` (some centres undefined), the MIC turned out to be 1 µg/mL (≈ 1.25 µM) against Haemophilus influenzae [1]; 0.25 µg/mL (≈ 0.311 µM) in [2]; 0.015 µg/mL (≈ 0.0187 µM) with Streptococcus pneumoniae [3]; 1 µg/mL (≈ 1.25 µM) against Staphylococcus aureus [4]; 0.25 µg/mL (≈ 0.311 µM) in the experiment with Enterococcus faecalis; 0.06 µg/mL (≈ 0.0747 µM) against Streptococcus pyogenes [5].
Consider `CCC(CC)CN[C@@H]1[C@H](C)[C@@H](O)[C@](C)(O)[C@@H](CC)OC(=O)[C@H](C)[C@@H](OC2CC(C)(OC)C(O)C(C)O2)[C@H](C)[C@@H](OC2OC(C)CC(N(C)C)C2O)[C@](C)(O)C[C@H]1C` (some centres undefined), for which the MIC with Haemophilus influenzae [6] is 2 µg/mL (≈ 2.44 µM); with Haemophilus influenzae [1] it was 2 µg/mL (≈ 2.44 µM); in the experiment on Streptococcus pneumoniae [10], 0.015 µg/mL (≈ 0.0183 µM); against Staphylococcus aureus [4], 0.5 µg/mL (≈ 0.61 µM); in experiment [11] it was 0.5 µg/mL (≈ 0.61 µM); against Streptococcus pyogenes [5], 0.015 µg/mL (≈ 0.0183 µM). For the same compound, the ED50 with Staphylococcus aureus [7] stood at 22 mg/kg; in the experiment with Streptococcus pneumoniae [8], 17 mg/kg; with Streptococcus pyogenes [9], 10 mg/kg.
With `CC[C@H]1OC(=O)[C@H](C)[C@@H](OC2CC(C)(OC)C(O)C(C)O2)[C@H](C)[C@@H](OC2OC(C)CC(N(C)C)C2O)[C@](C)(O)C[C@@H](C)[C@H](NCCOCCOC)[C@H](C)[C@@H](O)[C@]1(C)O` (some centres undefined), the MIC came to 2 µg/mL (≈ 2.39 µM) in the experiment on Haemophilus influenzae [6]; 2 µg/mL (≈ 2.39 µM) in the experiment on Haemophilus influenzae [1]; 0.015 µg/mL (≈ 0.0179 µM) in the experiment on Streptococcus pneumoniae [10]; 1 µg/mL (≈ 1.19 µM) in the experiment on Staphylococcus aureus [4]; 0.12 µg/mL (≈ 0.143 µM) in the experiment with Streptococcus pyogenes [5]; 1 µg/mL (≈ 1.19 µM) in [18]. Further, the median effective dose (ED50) worked out at 22 mg/kg in the experiment with Staphylococcus aureus [7]; 23 mg/kg with Streptococcus pneumoniae [8]; 27 mg/kg with Streptococcus pyogenes [9]; 3.8 mg/kg in the experiment with Mus musculus [12]; 78 mg/kg with Mus musculus [13]; 43 mg/kg in the experiment with Mus musculus [14]. Further, the values for the ED50 in the experiment on Mus musculus [15], with Mus musculus [16] and in the experiment with Mus musculus [17] were 1.4 mg/kg, 37 mg/kg and 5.3 mg/kg, respectively.
Regarding `CCC1N[C@@H]2[C@H](C)[C@@H](O1)[C@](C)(O)[C@@H](CC)OC(=O)[C@H](C)[C@@H](OC1CC(C)(OC)C(O)C(C)O1)[C@H](C)[C@@H](OC1OC(C)CC(N(C)C)C1O)[C@](C)(O)C[C@H]2C` (some centres undefined), the MIC with Haemophilus influenzae [1] was determined as 8 µg/mL (≈ 10.3 µM); with Streptococcus pneumoniae [3] it was 0.12 µg/mL (≈ 0.155 µM); against Staphylococcus aureus [4] it was 0.5 µg/mL (≈ 0.645 µM); against Enterococcus faecalis it was 0.5 µg/mL (≈ 0.645 µM); against Streptococcus pyogenes [5], 0.12 µg/mL (≈ 0.155 µM); in [18], 0.5 µg/mL (≈ 0.645 µM). Further, the ED50 in the experiment on Mus musculus [19] is 20 mg/kg; with Staphylococcus aureus [7] it was 34 mg/kg; in the experiment on Streptococcus pneumoniae [8], 30 mg/kg; in the experiment on Streptococcus pyogenes [9] it was 35 mg/kg; in the experiment on Mus musculus [20] it was 0.8 mg/kg; in the experiment on Mus musculus [21], 17 mg/kg. Further, the ED50 in the experiment with Mus musculus [22] was less than 0.6 mg/kg; in the experiment on Mus musculus [23], 19 mg/kg; with Mus musculus [24], less than 0.6 mg/kg.
In the case of `CC[C@H]1OC(=O)[C@H](C)[C@@H](OC2CC(C)(OC)C(O)C(C)O2)[C@H](C)[C@@H](OC2OC(C)CC(N(C)C)C2O)[C@](C)(O)C[C@@H](C)[C@H](NCC2CC=CCC2)[C@H](C)[C@@H](O)[C@]1(C)O` (some centres undefined), the MIC with Haemophilus influenzae [1] worked out at 4 µg/mL (≈ 4.82 µM); against Staphylococcus aureus [4] it was 1 µg/mL (≈ 1.21 µM); with Enterococcus faecalis, 0.25 µg/mL (≈ 0.302 µM); against Streptococcus pyogenes [5] it was 0.06 µg/mL (≈ 0.0724 µM); in [18], 0.25 µg/mL (≈ 0.302 µM); in the experiment with Streptococcus pneumoniae [25] it was 8 ng/mL (≈ 0.00965 µM). Moreover, the median effective dose (ED50) in the experiment on Staphylococcus aureus [7] amounted to 20 mg/kg; in the experiment on Streptococcus pneumoniae [8], 9 mg/kg; with Streptococcus pyogenes [9], 15 mg/kg.

In general, ED50 refers to the dose at which the effect has come halfway, by size or by number of responders.
